Data: ChEMBL document CHEMBL5244263, “Studies on fragment-based design of allosteric inhibitors of human factor XIa” (Bioorg Med Chem, 2020)
Calls of active or inactive are those of the source. No cut-off for these calls is given here.

Assays:
Bos taurus = species on record: Bos taurus; assay: Inhibition of bovine trypsin using S-2222 as chromogenic substrate at 500 uM by chromogenic substrate hydrolysis assay
Homo sapiens = species on record: Homo sapiens; assay: Inhibition of human FXIa heparin-binding site of A3 domain harboring K252A,K253A,K255A mutant and heparin-binding site of catalytic domain harboring K529A,R530A,R532A,K535A,K539A mutant using S-2366 as chromogenic substrate preincubated with enzyme for 10 mins followed by substrate addition by spectrophotometric analysis relative to control
Outline: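 Recombinant hFXIa alanine mutants tested in 50 mM Tris-HCl pH 7.4, 150 mM NaCl, 0.1% PEG8000, 0.02% Tween80. Inhibitor and enzyme incubated 10 min at 37 °C, then S-2366 (345 μM final) added and residual activity read. IC50 and maximal inhibition efficacy (ΔY) obtained by nonlinear dose-response regression.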

[1] = molecular target: T1, Coagulation factor VII (Homo sapiens) (UniProt P08709); assay: Inhibition of FVIIa (unknown origin) at 500 uM by chromogenic substrate hydrolysis assay
T1 sequence (whole entry): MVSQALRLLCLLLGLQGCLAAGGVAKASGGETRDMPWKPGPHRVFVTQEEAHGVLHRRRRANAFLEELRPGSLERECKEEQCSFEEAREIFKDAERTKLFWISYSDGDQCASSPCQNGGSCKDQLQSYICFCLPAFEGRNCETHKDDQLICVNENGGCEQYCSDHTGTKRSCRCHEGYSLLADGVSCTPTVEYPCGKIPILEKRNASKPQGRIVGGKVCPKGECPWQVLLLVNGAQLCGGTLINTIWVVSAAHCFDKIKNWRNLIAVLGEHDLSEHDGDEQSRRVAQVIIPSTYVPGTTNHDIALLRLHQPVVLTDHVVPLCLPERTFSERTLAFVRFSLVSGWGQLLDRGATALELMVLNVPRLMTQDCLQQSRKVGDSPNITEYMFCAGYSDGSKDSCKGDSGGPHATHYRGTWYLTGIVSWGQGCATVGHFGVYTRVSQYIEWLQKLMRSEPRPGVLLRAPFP

[2] = molecular target: Coagulation factor X (Homo sapiens) (UniProt P00742); assay: Inhibition of human FXa using methoxycarbonyl-D-cyclohexylglycyl-Gly-Arg-p-nitroanilide as substrate at 500 uM by chromogenic substrate hydrolysis assay
Sequence of Coagulation factor X (Homo sapiens) (P00742 41-179 limits assumed): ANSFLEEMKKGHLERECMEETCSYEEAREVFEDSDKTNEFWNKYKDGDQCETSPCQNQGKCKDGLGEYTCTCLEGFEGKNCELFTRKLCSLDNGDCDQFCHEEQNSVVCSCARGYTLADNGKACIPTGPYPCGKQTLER
Sequence of Coagulation factor X (Homo sapiens) (P00742 235-488 limits assumed): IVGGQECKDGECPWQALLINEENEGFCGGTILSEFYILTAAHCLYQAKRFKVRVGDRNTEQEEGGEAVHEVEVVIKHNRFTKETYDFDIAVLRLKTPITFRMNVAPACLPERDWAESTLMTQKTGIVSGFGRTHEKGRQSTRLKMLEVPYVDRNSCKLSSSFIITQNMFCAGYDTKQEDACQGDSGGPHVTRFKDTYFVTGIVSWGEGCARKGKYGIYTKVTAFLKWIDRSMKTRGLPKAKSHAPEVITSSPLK

[3] = molecular target: Coagulation factor IX (Homo sapiens) (UniProt P00740); assay: Inhibition of human FIXa at 500 uM by chromogenic substrate hydrolysis assay
Sequence of Coagulation factor IX (Homo sapiens) (P00740 47-191 limits assumed): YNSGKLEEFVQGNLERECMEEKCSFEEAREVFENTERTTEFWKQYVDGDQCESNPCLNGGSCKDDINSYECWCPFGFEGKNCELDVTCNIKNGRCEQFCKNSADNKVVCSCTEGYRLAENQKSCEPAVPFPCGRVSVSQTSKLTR
Sequence of Coagulation factor IX (Homo sapiens) (P00740 227-461 limits assumed): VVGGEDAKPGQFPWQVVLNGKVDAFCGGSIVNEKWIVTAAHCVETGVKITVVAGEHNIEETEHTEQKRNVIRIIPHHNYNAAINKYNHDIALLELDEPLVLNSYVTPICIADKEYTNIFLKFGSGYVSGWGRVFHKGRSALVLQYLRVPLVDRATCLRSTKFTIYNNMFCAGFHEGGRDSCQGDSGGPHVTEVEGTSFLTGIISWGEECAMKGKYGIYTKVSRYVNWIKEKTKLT

[4] = molecular target: Plasma kallikrein (Homo sapiens) (UniProt P03952); assay: Inhibition of Kallikrein in human plasma at 500 uM by chromogenic substrate hydrolysis assay; type: cell-free
Sequence of Plasma kallikrein (Homo sapiens) (P03952 20-390 limits assumed): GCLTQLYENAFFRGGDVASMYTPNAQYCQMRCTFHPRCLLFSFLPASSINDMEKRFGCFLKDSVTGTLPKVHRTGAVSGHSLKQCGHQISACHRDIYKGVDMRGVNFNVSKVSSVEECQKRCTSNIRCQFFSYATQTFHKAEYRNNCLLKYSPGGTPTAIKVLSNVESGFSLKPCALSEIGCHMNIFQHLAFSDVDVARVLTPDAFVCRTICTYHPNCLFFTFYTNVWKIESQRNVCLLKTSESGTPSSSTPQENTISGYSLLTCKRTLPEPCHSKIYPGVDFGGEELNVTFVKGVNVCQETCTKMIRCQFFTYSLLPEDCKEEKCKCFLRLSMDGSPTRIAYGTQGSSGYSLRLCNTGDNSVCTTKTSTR
Sequence of Plasma kallikrein (Homo sapiens) (P03952 391-638 limits assumed): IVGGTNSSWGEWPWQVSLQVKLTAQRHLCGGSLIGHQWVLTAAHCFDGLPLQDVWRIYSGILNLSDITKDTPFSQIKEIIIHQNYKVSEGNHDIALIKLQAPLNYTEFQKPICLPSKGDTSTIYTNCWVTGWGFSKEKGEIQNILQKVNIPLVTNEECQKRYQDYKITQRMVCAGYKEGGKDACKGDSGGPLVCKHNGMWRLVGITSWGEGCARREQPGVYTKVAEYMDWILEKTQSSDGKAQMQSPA

[5] = molecular target: Chymotrypsinogen A (Bos taurus) (UniProt P00766); assay: Inhibition of bovine alpha-chymotrypsin at 500 uM by chromogenic substrate hydrolysis assay
[6] = molecular target: Prothrombin (Homo sapiens) (UniProt P00734); assay: Inhibition of human thrombin at 500 uM by chromogenic substrate hydrolysis assay
Coagulation factor XI [7] = molecular target: T2, Coagulation factor XI (Homo sapiens, UniProt P03951); assay: Binding affinity to active site dansylated human DEGR-FXIa assessed as hyperbolic interaction by measuring change in fluorescence intensity by fluorescence based analysis
T2 sequence (P03951 19-387 limits assumed): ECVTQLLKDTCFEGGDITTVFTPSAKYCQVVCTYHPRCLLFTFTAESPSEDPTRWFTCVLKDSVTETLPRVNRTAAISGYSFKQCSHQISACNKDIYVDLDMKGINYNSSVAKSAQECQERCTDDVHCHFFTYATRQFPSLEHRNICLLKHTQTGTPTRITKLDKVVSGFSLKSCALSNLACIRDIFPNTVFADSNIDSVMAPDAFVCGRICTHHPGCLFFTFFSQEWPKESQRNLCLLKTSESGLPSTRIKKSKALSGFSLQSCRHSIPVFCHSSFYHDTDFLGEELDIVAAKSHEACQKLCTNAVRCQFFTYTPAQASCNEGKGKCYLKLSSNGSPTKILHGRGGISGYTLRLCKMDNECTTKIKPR
T2 sequence (P03951 388-625 limits assumed): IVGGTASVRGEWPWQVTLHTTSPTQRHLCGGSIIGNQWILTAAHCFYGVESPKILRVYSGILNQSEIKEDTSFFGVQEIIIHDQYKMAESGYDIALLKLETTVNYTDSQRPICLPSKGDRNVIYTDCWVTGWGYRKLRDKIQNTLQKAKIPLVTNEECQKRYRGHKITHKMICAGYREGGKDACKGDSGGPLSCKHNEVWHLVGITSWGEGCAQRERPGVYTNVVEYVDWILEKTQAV
Outline: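 Titration of sulfated QAOs into 250 nM active-site dansylated hFXIa–DEGR in 50 mM Tris-HCl pH 7.4, 150 mM NaCl, 0.1% PEG8000, 37 °C. Emission monitored at 547 nm (excitation 345 nm). ΔFMAX, Hill coefficient n and KD obtained by nonlinear regression, using either the Hill equation or a standard hyperbolic equation. Error ±1 SE.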

Coagulation factor XI [8] = molecular target: T2, Coagulation factor XI; assay: Binding affinity to active site dansylated human DEGR-FXIa assessed as maximal change in fluorescence intensity by fluorescence based analysis
Outline: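 Dansyl fluorescence titration: aliquots of sulfated QAO added to 250 nM hFXIa–DEGR in 50 mM Tris-HCl pH 7.4, 150 mM NaCl, 0.1% PEG8000 at 37 °C. Emission read at 547 nm with excitation at 345 nm. ΔFMAX, Hill coefficient and KD come from nonlinear regression fits, using the Hill equation or a standard hyperbolic equation. Error is ±1 SE.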

Coagulation factor XI [9] = molecular target: T2, Coagulation factor XI; assay: Binding affinity to active site dansylated human DEGR-FXIa assessed as change in fluorescence intensity by fluorescence based analysis
Coagulation factor XI [10] = molecular target: T2, Coagulation factor XI; assay: Inhibition of human FXIa using S-2366 as chromogenic substrate preincubated with enzyme for 10 mins followed by substrate addition by spectrophotometric analysis

`O=c1c2ccccc2nc(-c2ccc(OS(=O)(=O)O)cc2)n1CCCCCCCCCn1c(-c2ccc(OS(=O)(=O)O)cc2)nc2ccccc2c1=O` was tested, and the inhibition (Bos taurus) was “inactive”, the inhibition (Homo sapiens) was 105% and the inhibition [1] was “inactive”. For the same molecule, the inhibition [2] was “inactive”, the inhibition [3] was “inactive” and the inhibition [4] was “inactive”. For the same molecule, the inhibition [5] was “inactive” and the inhibition [6] was “inactive”.
For `O=c1[nH]c(-c2ccc(OS(=O)(=O)O)cc2)nc2ccccc12`, the Activity (Coagulation factor XI [7]) was “Active”, the Activity (Coagulation factor XI [8]) was -34% and the Kd (Coagulation factor XI [9]) was 365 µM. For the same molecule, the IC50 (Coagulation factor XI [10]) was 375 µM.
